# PLCb3 inh: blocks human PLC-beta3 enzyme activity. Q01970. Purified PLC-beta3, fluorogenic substrate, fluorescence. inhibition, % at 12.2 µM. 0.18% of 370,000 active; in the data active = inhibition above about 11%;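 note: 0% = median of compound wells on plate and 100% = full blocker control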
# ARFGAP1 inh: inhibits rat ARF GTPase activating protein 1 | Q62848 | Arfgap1-stimulated ARF1 GTP hydrolysis, GDP FP detection | inhibition, % at 16.5 µM | 0.26% of 360,000 active | AID 651572;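 active = inhibition above a per-plate limit, mean inhibition of low control wells plus 3 SD, cut at about 25% in these data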;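 note: 0% = DMSO wells with enzyme and 100% = wells lacking Arfgap1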
# Target sequence (Q62848 1-136 limits assumed): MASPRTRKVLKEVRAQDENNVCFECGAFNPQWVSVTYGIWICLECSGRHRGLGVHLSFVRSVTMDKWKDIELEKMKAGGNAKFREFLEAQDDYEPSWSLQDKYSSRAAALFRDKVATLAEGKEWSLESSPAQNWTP
#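 Material – truncated rat Arfgap1 GAP domain · Buffer or medium – HEPES-based buffer, pH 7.5 · Reagent – human ARF1(Δ1-17)-GTP substrate · Dosing – 16.5 µM single point, 1.26% DMSO · Schedule – GTP hydrolysis reaction 2 h at 25 °C · Technique – GDP detection by fluorescence polarization · Benchmarks – No-Arfgap1 wells (100%) versus DMSO full-reaction wells (0%) · Repeats – single replicate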
# PLCg1 inh: PLC-gamma1 (human) inhibition, primary screen; inhibition, % at 12.2 µM; 0.84% of 370,000 active; AID 720700; purified PLC-gamma1, fluorogenic substrate, fluorescence
# ASAP1 inh: inhibitors of human ASAP1 ArfGAP activity | Q9ULH1 | ASAP1-stimulated ARF1 GTP hydrolysis, GDP FP detection | inhibition, % at 16.5 µM | 0.19% of 360,000 active | AID 624377; in the data active = inhibition above about 25%;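 note: 0% = vehicle with enzyme and substrate and 100% = no enzyme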
# HGIII-sPLA2 inh: Inhibits HGIII-sPLA2 liposome hydrolysis, primary screen; inhibition, % at 12.2 µM; Q9NZ20; QFRET BODIPY PC-A2 liposome hydrolysis, fluorescence; AID 743126; 0.56% of 370,000 active;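 active = inhibition above mean plus 3 SD of compounds lying within the high and low control bounds, cut at about 19% in these data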;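 note: 0% = median of test compound wells and 100% = no enzyme DMSO wells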
# PLCg1 ctr: counter-screen for PLC-beta3 inhibitors: inhibitors of human PLC-gamma1. shares compounds with PLCg1 inh. purified PLC-gamma1, fluorogenic substrate, fluorescence. 3.1% of 3,300 active. inhibition, % at 12.3 µM
# PLCbeta3 conf: human PLC-beta3 inhibition, confirmation | shares compounds with PLCg1 inh | purified PLC-beta3, fluorogenic substrate fluorescence | inhibition, % at 12.3 µM | 1% of 3,300 active | AID 743261; in the data active = inhibition above about 11%
# * marks the source's active call; other numbers are inactive results; . = not tested or not shown. The list is not random: actives were taken first. Their share in the collection is about 1.9%. Cut-off read from the data, not from the text of the source, unless noted: active = inhibition above about 9.5%; inactive = the rest.
SMILES,PLCb3 inh,ARFGAP1 inh,PLCg1 inh,ASAP1 inh,HGIII-sPLA2 inh,PLCg1 ctr,PLCbeta3 conf
Cc1ccc2nc(NC(=O)C3CCN(S(=O)(=O)c4cnc[nH]4)CC3)sc2c1,6,6,9.6*,3,-50,-9,0
O=C(CN1C(=O)NC2(CCCC2)C1=O)N1CCN(S(=O)(=O)c2cc(Cl)ccc2Cl)CC1,-15,12,10*,-9,10,-4,-5
O=C(Cn1ccc([N+](=O)[O-])n1)Nc1nccs1,8,-3,9.6*,5,4,-2,3
COC1=C[C@H](C(=O)NCCNC(C)=O)[C@@]2(C)Cc3ccccc3[C@H]2CC1=O,0,.,1,.,4,.,.
COc1cc(C(c2c(C)[nH][nH]c2=O)c2c(C)[nH][nH]c2=O)cc([N+](=O)[O-])c1O,8,3,15*,4,4,3,0
Cc1nnc(N/N=C/c2ccc([N+](=O)[O-])cc2)n1N,9,10,20*,3,13,8,8
CCCCCn1nnnc1C1(C)Cn2nccc2C(=O)N1Cc1ccco1 (stereo not given),2,.,0,.,-1,.,.
Cc1ccc(C(C)C)cc1NC(=O)Nc1ccc([N+](=O)[O-])cc1,12*,6,5,9,4,5,10
COc1cccc(NC(=O)N(Cc2cc3cc(C)cc(C)c3[nH]c2=O)CC2COCCO2)c1 (stereo not given),10,1,11*,9,6,-7,-4
O=C(c1ccccc1)c1ccc(OCC(O)CNCc2ccc(Cl)cc2)cc1 (stereo not given),3,14,12*,9,-22,-2,-1
O=C(CSc1nnc(-c2ccc(Cl)cc2)n1Cc1ccco1)Nc1ccc(S(=O)(=O)Nc2nccs2)cc1,-7,.,-1,.,-10,.,.
NC(N)=NC(N)=Nc1ccc(SC(F)(F)F)cc1,2,8,11*,-9,19,8,2
Nc1[nH]n(-c2ccccc2)c(=O)c1N=Nc1ccc2c(c1)OCCO2,-5,3,0,9,2,.,.
CC12CCC(C(=O)Nc3nccs3)(OC1=O)C2(C)C (stereo not given),6,-14,10*,-5,1,-3,-3
COc1ccc(Oc2cn[nH]c2-c2ccc(O)cc2O)cc1,-2,16,2,16,-67,.,.
Fc1cccc(Cl)c1CSc1nnc2ccccn12,-1,1,-2,13,2,.,.
COc1ccc(NC(=O)CCC(=O)Nc2nnc(C(C)C)s2)cc1Cl,-6,23,0,-5,4,.,.
Cc1cc(-c2ccccc2)nc(N/N=C/c2ccccc2)n1,-31,4,-22,15,-4,.,.
COC(=O)[C@@H](Cc1ccccc1)N[C@H](/C=C/c1ccccc1)[C@@H](O)Cc1ccccc1,2,21,2,8,-21,.,.
COc1ccc(Nc2ncnc3c2cnn3-c2ccccc2)cc1OC,-9,-6,-7,7,0,.,.
CN(C(=O)c1ccccc1OC1CCN(S(C)(=O)=O)CC1)C1CCOC1 (stereo not given),0,7,1,1,2,.,.
FC(F)(F)c1ccccc1NC(=S)OC1CCC12CCC(c1ccccc1)CC2 (stereo not given),-5,.,2,.,6,.,.
COc1cc(OC)c(C2SCCN2S(=O)(=O)c2ccc(F)cc2)cc1OC (stereo not given),-4,-3,-1,7,3,.,.
CO[C@H]([C@H](C)/C=C/N(C)C=O)[C@@H](C)C(=O)CC[C@H](C)[C@H](O)[C@H](C)[C@H]1OC(=O)/C=C/C(C)=C/C[C@H](O)C[C@@H]2C=CC[C@@H](C[C@H](OC)[C@@H](C)[C@@H](OC)C[C@@H](OC)[C@@H]1C)O2,2,.,2,.,-20,.,.
CS(=O)(=O)N1CCC(Oc2ccccc2C(=O)NC2CCOC2)CC1 (stereo not given),7,20,12*,8,11,-8,-3
COC(=O)[C@H](CC(C)C)N(CCc1cn(Cc2ccc(C)cc2)nn1)S(=O)(=O)c1ccc(F)cc1Br,5,.,3,.,-9,.,.
